FLuc inhib CS = firefly luciferase enzyme inhibitors, primary screen, artefact control for luciferase-based inhibitor screens, biochemical, luminescence, ATPLite; inhibition, % at 10 µM; hit rate 1.5% among 200,000; 10 min; Luciferin 4-monooxygenase (Photinus pyralis), P08659;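 active means inhibition above about 50% when tested at 10 µM, limit read from the data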
APP 5'UTR act = activators of APP 5'UTR luciferase reporter, primary screen, SH-SY5Y cells; SH-SY5Y APP 5'UTR luciferase reporter, luminescence; zero percent = DMSO vehicle wells; activation, % at 2 µM; hit rate 1% among 190,000; AID 1276, 2008;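 active means activation above a set limit, based on mean plus 3 SD of controls, cut at about 140% in these data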
Rad51 HR inh = human RAD51 strand exchange inhibitors, primary screen, biochemical, fluorescence; inhibition, % at 10 µM; DNA repair protein RAD51 homolog 1 (Homo sapiens), Q06609; AID 1385, 2008; hit rate 0.085% among 200,000; hRad51 DNA strand exchange, fluorescence dequenching;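 active means inhibition above 40% at the single screening dose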;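 further: 0% = DMSO control wells and 100% = blanks with heterologous ssDNA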
Target sequence (Q06609 whole entry, looked up): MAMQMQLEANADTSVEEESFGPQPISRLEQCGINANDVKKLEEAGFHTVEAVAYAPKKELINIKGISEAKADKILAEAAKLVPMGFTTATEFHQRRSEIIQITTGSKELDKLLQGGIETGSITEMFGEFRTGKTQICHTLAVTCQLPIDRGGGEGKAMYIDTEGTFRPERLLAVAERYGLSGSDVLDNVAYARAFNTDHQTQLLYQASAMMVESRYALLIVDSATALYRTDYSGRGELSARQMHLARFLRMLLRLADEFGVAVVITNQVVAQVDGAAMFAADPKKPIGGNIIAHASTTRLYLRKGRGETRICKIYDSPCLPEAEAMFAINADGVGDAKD
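material = hRad51 filaments on single-stranded DNA | timing = filaments 15 min 37 °C, then compound 30 min | signal = FRET fluorescence dequenching, excitation 485 nm, emission 520 nm | benchmarks = control wells and blank wells on each plate | evaluation = percent inhibition relative to plate controls and blanks | compound = 10 µM final, single point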
NF-kB expr up = activators of NF-kB expression in neurons, primary screen, cell-based, HTS; hit rate 1.6% among 190,000; fold change at 12.5 µM; human neuronal cells, NF-kB reporter expression; hits give high values; in the data active means fold change above about 3.3
FLuc stim CS = FLuc activators, initial screening, artefact control for FLuc-dependent activation tests, biochemical, ATPlite luminescence; Luciferin 4-monooxygenase (Photinus pyralis), P08659; ATPlite luciferase biochemical, 10 min; 0 = ATP-free wells, 1 = DMSO control; activation factor at 10 µM; 200,000 tested, under 10 active;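 active means luciferase activation factor, scaled between plate controls, of at least 2 with compound at 10 µM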
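Assay system – cell-free luciferase reagent · Medium – PBS-based ATP solution · Dosing – test compounds dosed from 2 mM stocks in 100% DMSO · Timing – 10 min, room temperature · Technique – light output (luminescence) · Measure – luminescence gain marking luciferase activators · Controls – No-ATP low control, compound-free enzyme-plus-ATP high control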
STAT1 act = STAT1 signaling activators, primary screen, cell-based, HTS, luciferase reporter; NIH 3T3 STAT1-luciferase reporter, IFN-gamma, luminescence; 100% = IFN-gamma alone, no compound; activation (% of control), % at 5.5 µM; hit rate 2.6% among 200,000; AID 932, 2007;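 active means activation above the screen-wide mean activation plus 3 SD, cut at about 130% in these data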;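 further: raw ratio to IFN-gamma control signal so 100% means no change and 0% no light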
STAT1 act conf = STAT1 signaling activators, confirmation, cell-based, HTS, luciferase reporter; NIH 3T3 STAT1-luciferase reporter, IFN-gamma potentiation, luminescence; 100% = IFN-gamma EC80 alone, no compound; hit rate 97% among 1,200; activation (% of control), % at 5.7 µM; shares compounds with STAT1 act;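 active means activation above a set limit carried over from the earlier primary STAT1 screen, cut at about 140% in these data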;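 further: simple ratio to median IFN-gamma plus DMSO wells so 0% means no light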
NFkB act STAT1ct = NF-kB reporter activators, TNF-alpha stimulated, counter-screen for STAT1 activator project, cell-based, HEK293T, luciferase luminescence. shares compounds with STAT1 act. 100% = TNF-alpha with vehicle only. activation (% of control), % at 5.7 µM. hit rate 43% among 1,200. AID 1306, 2008;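 active means activation above the mean of solvent-only control wells plus 3 SD, set per campaign, cut at about 130% in these data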;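 further: TNF-alpha given at a submaximal dose yielding about 80% of full reporter signal; values are well signal over median control so 100% means no change and 0% no light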
STAT3 act STAT1c = STAT3 reporter activation by STAT1 hits, confirmation, counter-screen for STAT1 activator project, U3A cells, luciferase, luminescence; IL-6; cells lack STAT1; 100 = IL-6 alone, no compound effect; activation (% of control), % at 5.7 µM; hit rate 46% among 1,200; shares compounds with STAT1 act;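 active means activation above the solvent-only control well mean plus 3 SD, set per plate batch, cut at about 110% in these data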;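 further: 0% = no luminescence and 100% = median IL-6 plus DMSO wells; higher means more STAT3 reporter activation so hits are non-selective activators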
An asterisk follows results filed as active; . = no result shown. In the library only some 3.9% were active in any assay of this set; here they are far more common.

SMILES	FLuc inhib CS	APP 5'UTR act	Rad51 HR inh	NF-kB expr up	FLuc stim CS	STAT1 act	STAT1 act conf	NFkB act STAT1ct	STAT3 act STAT1c
c1ccc(CSCc2cn3ccccc3n2)cc1	2.6	105.1	0.8	5.12*	1	152.9*	168.3*	131.8	111.1*
Cc1cc2cc3c(cc2nc1SCC(=O)N1CCN(C(=O)c2ccco2)CC1)OCO3	-4.3	-14.7	7.2	.	1	98.7	.	.	.
CCCCOC(=O)Nc1ccc2c(C)cc(=O)oc2c1	8.3	137.7*	-0.7	5.82*	0.9	166.1*	196.6*	143.8*	103.7
CCCOC(=O)Nc1ccc(N2CCCCC2)cc1	58.6*	95.1	2.8	5.09*	0.4	154.5*	176.9*	114.6	100.5
CC(=O)N1N=C(c2ccc(C)cc2)OC1c1ccc(Br)cc1 (stereo not drawn)	6.6	37.8	29.4	3.03	0.9	153.5*	181.6*	147.8*	116.7*
COc1ccc(C2CC(c3cccs3)=NN2C(=O)COC(=O)c2cncc(Br)c2)cc1OC (stereo not drawn)	-2.3	11.5	-1.6	1.01	1	91.3	.	.	.
Cc1ccc(C(=O)Nc2nc3c(s2)CCCC3)o1	82.1*	166.4*	2.8	7.26*	0.2	155.0*	208.7*	115.1	92.7
O=c1oc(Nc2cccc(Cl)c2)nc2ccccc12	-0.6	71.1	-20.2	2.43	1	157.1*	176.7*	117.9	157.5*
COc1ccc(Cl)cc1C(=O)O/N=C(\N)c1ccc(Cl)cc1	1.1	31.1	.	2.27	1	91.0	.	.	.
COc1ccc(-c2csc(Nc3ncccc3C)n2)cc1	44.9	154.3*	1.8	12.4*	0.6	185.4*	253.4*	143.4*	105.6
CCN1CCN(C(=O)NCc2ccccc2)CC1	.	.	3.6	.	.	.	.	.	.
O=C(Nc1nc2c(s1)CCCC2)c1ccc(Br)o1	67.8*	162.7*	1.3	6.2*	0.3	165.3*	216.6*	122.4	98.7
O=C(/C=C/c1cn(-c2ccccc2)nc1-c1ccccc1)Nc1ccc(C(=O)O)cc1	19.7	12.4	.	2.56	0.8	152.5*	147.7*	112.9	114.0*
Nc1cccn2c(-c3ccc(Cl)c(Cl)c3)cnc12	23.0	210.8*	-9.8	11.9*	0.8	150.9*	101.5	130.7	158.8*
C=CCNC(=O)c1cc(Cl)ccc1Cl	-2.1	2.5	1.5	1.08	1	106.4	.	.	.
CC(=O)c1cccc(Nc2nc(-c3ccccc3)cs2)c1	13.9	169.5*	-13.4	4.8*	0.9	168.3*	230.2*	152.1*	111.9*
COC(=O)/C=C1/SC(=NC(=O)c2ccc(F)cc2)NC1=O	.	.	10.6	.	.	.	.	.	.
COc1cc(NC(=O)CN2C(=O)NC(c3ccccc3)(c3ccccc3)C2=O)c(C)cc1[N+](=O)[O-]	-4.7	-10.1	.	0.73	1	100.8	.	.	.
CC(=O)NC12CC3CC(C1)CC(C(=O)OCC(=O)c1ccc4c(c1)OCCO4)(C3)C2	57.8*	155.6*	-0.1	3.13	0.4	161.4*	211.5*	125.4	123.6*
CCN(CC(=O)NC(C)C)C(=O)[C@H](C)NC(=O)c1ccc(Br)cc1	-4.2	10.4	-1.8	1.02	1	111.0	.	.	.
Cc1cc(C(=O)COC(=O)c2ccc3c(c2)OCO3)c(C)n1Cc1cccs1	30.7	-3.0	-5.6	0.79	0.7	117.3	.	.	.
